From ChEMBL document CHEMBL1148641, “Design and synthesis of novel sulfonamide-containing bradykinin hB2 receptor antagonists. 1. Synthesis and SAR of alpha,alpha-dimethylglycine sulfonamides” (J Med Chem, 2006)

Tests used:
B2 bradykinin receptor [1] = target: T1, B2 bradykinin receptor (Homo sapiens, UniProt P30411); experiment: Displacement of [3H]BK from human B2 receptor transfected in CHO cells; format: cell-based
T1 sequence (P30411 whole entry): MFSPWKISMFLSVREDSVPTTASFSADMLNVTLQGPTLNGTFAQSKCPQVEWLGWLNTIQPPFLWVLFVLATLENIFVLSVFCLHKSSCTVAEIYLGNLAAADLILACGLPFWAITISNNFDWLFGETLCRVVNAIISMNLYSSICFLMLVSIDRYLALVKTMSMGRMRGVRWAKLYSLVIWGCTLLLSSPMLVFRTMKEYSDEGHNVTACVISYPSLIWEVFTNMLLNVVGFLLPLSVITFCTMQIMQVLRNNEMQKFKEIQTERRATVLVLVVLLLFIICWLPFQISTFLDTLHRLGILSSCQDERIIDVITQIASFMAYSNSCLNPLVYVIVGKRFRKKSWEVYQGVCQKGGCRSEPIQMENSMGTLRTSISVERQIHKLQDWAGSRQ
How it was run: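 Membranes from stably transfected CHO cells (100-150 µg/mL) incubated 60 min at room temperature with [³H]BK at 0.1-0.2 nM in TES buffer pH 7.4 with 1,10-phenanthroline, bacitracin and BSA, 1% DMSO final. Competitor 1 pM-10 µM; nonspecific binding with 1 µM BK. Filtration, scintillation counting; IC50 converted to pKi by Cheng-Prusoff.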

B2 bradykinin receptor [2] = target: T1, B2 bradykinin receptor; experiment: Activity at human B2 receptor transfected in CHO cells assessed as ability to antagonize BK-induced inositol-phosphate accumulation; format: functional, cell-based; conditions: read-out: pA2 (converted)
How it was run: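 Stably transfected CHO cells (1.8 × 10⁵/well) grown overnight at 37 °C, then labeled 24 h with [³H]myo-inositol (1 µCi/well). Antagonist preincubation 20 min at a nanomolar concentration, then BK 1 × 10^-11 to 1 × 10^-5 M for 40 min at 37 °C in LiCl-containing buffer, pH 7.4. IP1 radioactivity by liquid scintillation; pA₂ from EC50 concentration-ratios of sigmoidal fits.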

Cavia porcellus [3] = experiment: Inhibition of BK-induced bronchoconstriction in guinea pig intratracheally administered at 300 nmol/kg for 210 min; format: functional; conditions: inhaled or nasal, 3.5 h
How it was run: (§1)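 Anesthetized guinea pigs given compound intratracheally at 300 nmol/kg. BK-induced bronchoconstriction and BK-induced hypotension followed over time after dosing.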

Cavia porcellus [4] = experiment: Reduction in hypotensive effect in guinea pig intratracheally administered at 300 nmol/kg for 60 min; format: functional; set-up: scale not given: the % may be the effect or the level left; how it was run: as §1

| SMILES | Ki (B2 bradykinin receptor [1]) | Kb (B2 bradykinin receptor [2]) | other results |
| --- | --- | --- | --- |
| Cc1ccc2cccc(OCc3c(Cl)ccc(S(=O)(=O)NC(C)(C)C(=O)NCCCNCc4ccc(S(C)(=O)=O)cc4)c3Cl)c2n1 | 79.4 nM | – | – |
| Cc1cc(C)c2cccc(OCc3c(Cl)ccc(S(=O)(=O)NC(C)(C)C(=O)N4CCN(C(=O)C[C@@H](N)CCCN(C)C)CC4)c3Cl)c2n1 | 0.631 nM | 2.51 nM | – |
| Cc1ccc2cccc(OCc3c(Cl)ccc(S(=O)(=O)NC(C)(C)C(=O)N4CCN(C(=O)C[C@@H](N)CCCCN=C(N)N)CC4)c3Cl)c2n1 | 1.26 nM | 7.94 nM | – |
| Cc1ccc2cccc(OCc3c(Cl)ccc(S(=O)(=O)NC(C)(C)C(=O)N4CCN(C(=O)[C@@H](N)CCCCN(C)C)CC4)c3Cl)c2n1 | 2 nM | 11.2 nM | – |
| Cc1cc(C)c2cccc(OCc3c(Cl)ccc(S(=O)(=O)N4CCC[C@@H]4C(=O)NCCCNC(=O)c4ccc(C(=N)N)cc4)c3Cl)c2n1 | 0.794 nM | – | – |
| Cc1cc(C)c2cccc(OCc3c(Cl)ccc(S(=O)(=O)NC(C)(C)C(=O)NCCCN)c3Cl)c2n1 | 25.1 nM | – | – |
| Cc1ccc2cccc(OCc3c(Cl)ccc(S(=O)(=O)NC(C)(C)C(=O)NCCCNCc4ccc(N(C)C)cc4)c3Cl)c2n1 | 158 nM | – | – |
| Cc1ccc2cccc(OCc3c(Cl)ccc(S(=O)(=O)NC(C)(C)C(=O)N4CCCNCCC4)c3Cl)c2n1 | 100 nM | – | – |
| Cc1ccc2cccc(OCc3c(Cl)ccc(S(=O)(=O)NC(C)(C)C(=O)N4CCN(C(=O)CN5CCNCC5)CC4)c3Cl)c2n1 | 3.98 nM | 25.1 nM | – |
| Cc1ccc2cccc(OCc3c(Cl)ccc(S(=O)(=O)NC(C)(C)C(=O)Nc4ccccc4)c3Cl)c2n1 | 7940 nM | – | – |
| Cc1ccc2cccc(OCc3c(Cl)ccc(S(=O)(=O)NC(C)(C)C(=O)NCCCNC(=O)c4ccc(C(=N)N)cc4)c3Cl)c2n1 | 20 nM | – | – |
| COc1ccc(CNCCCNC(=O)C(C)(C)NS(=O)(=O)c2ccc(Cl)c(COc3cccc4ccc(C)nc34)c2Cl)cc1 | 200 nM | – | – |
| Cc1ccc2cccc(OCc3c(Cl)ccc(S(=O)(=O)NC(C)(C)C(=O)NCCCNCc4ccc(F)cc4)c3Cl)c2n1 | 398 nM | – | – |
| Cc1ccc2cccc(OCc3c(Cl)ccc(S(=O)(=O)NC(C)(C)C(=O)NCCCNCc4ccc(C(N)=O)cc4)c3Cl)c2n1 | 126 nM | – | – |
| Cc1cc(C)c2cccc(OCc3c(Cl)ccc(S(=O)(=O)NC(C)(C)C(=O)N4CCN(C(=O)C[C@@H](N)CCCCN(C)C)CC4)c3Cl)c2n1 | 0.501 nM | 2.51 nM | – |
| CC(=O)N[C@@H](CCCCN(C)C)C(=O)N1CCN(C(=O)C(C)(C)NS(=O)(=O)c2ccc(Cl)c(COc3cccc4ccc(C)nc34)c2Cl)CC1 | 10 nM | 20 nM | – |
| Cc1ccc2cccc(OCc3c(Cl)ccc(S(=O)(=O)NC(C)(C)C(=O)N=C(N)N)c3Cl)c2n1 | 63.1 nM | – | – |
| Cc1ccc2cccc(OCc3c(Cl)ccc(S(=O)(=O)NC(C)(C)C(=O)N4CCN(C(=O)[C@@H](N)CCCN(C)C)CC4)c3Cl)c2n1 | 0.398 nM | 25.1 nM | – |
| Cc1cc(C)c2cccc(OCc3c(Cl)ccc(S(=O)(=O)NC(C)(C)C(=O)N4CCN(C(=N)NCCCN)CC4)c3Cl)c2n1 | 1 nM | 2.51 nM | – |
| Cc1ccc2cccc(OCc3c(Cl)ccc(S(=O)(=O)NC(C)(C)C(=O)NCc4ccccc4)c3Cl)c2n1 | > 10000 nM | – | – |
| Cc1ccc2cccc(OCc3c(Cl)ccc(S(=O)(=O)NC(C)(C)C(=O)N4CCN(C(=O)C[C@@H](N)CCCCN(C)C)CC4)c3Cl)c2n1 | 0.631 nM | 39.8 nM | – |
| Cc1ccc2cccc(OCc3c(Cl)ccc(S(=O)(=O)NC(C)(C)C(=O)NCCCNCc4ccccn4)c3Cl)c2n1 | 39.8 nM | – | – |
| Cc1ccc2cccc(OCc3c(Cl)ccc(S(=O)(=O)NC(C)(C)C(=O)NCCCNCc4ccc(Cl)cc4)c3Cl)c2n1 | 794 nM | – | – |
| Cc1cc(C)c2cccc(OCc3c(Cl)ccc(S(=O)(=O)NC(C)(C)C(=O)NCCCNc4ccc(C(=N)N)cc4)c3Cl)c2n1 | 7.94 nM | – | – |
| Cc1ccc2cccc(OCc3c(Cl)ccc(S(=O)(=O)NC(C)(C)C(=O)NCCCNCc4ccc(O)cc4)c3Cl)c2n1 | 79.4 nM | – | – |
| Cc1cc(C)c2cccc(OCc3c(Cl)ccc(S(=O)(=O)NC(C)(C)C(=O)N4CCN(C(=O)[C@@H](N)CCCN(C)C)CC4)c3Cl)c2n1 | 0.398 nM | 0.794 nM | inhibition in vivo at 0.3 µmol/kg (Cavia porcellus [3]): 80%; Activity (Cavia porcellus [4]): 30% |
| Cc1cc(C)c2cccc(OCc3c(Cl)ccc(S(=O)(=O)NC(C)(C)C(=O)N4CCN(C(=O)[C@@H](N)CCCCN(C)C)CC4)c3Cl)c2n1 | – | 3.16 nM | – |
| Cc1ccc2cccc(OCc3c(Cl)ccc(S(=O)(=O)NC(C)(C)C(=O)N4CCN(C(=O)C[C@@H](N)CCCN(C)C)CC4)c3Cl)c2n1 | 0.794 nM | 39.8 nM | – |

The next lines start with results.

| Ki (B2 bradykinin receptor [1]) | Kb (B2 bradykinin receptor [2]) | SMILES | other results |
| --- | --- | --- | --- |
| 1 nM | 7.94 nM | Cc1ccc2cccc(OCc3c(Cl)ccc(S(=O)(=O)NC(C)(C)C(=O)N4CCN(C(=N)NCCCCCCN)CC4)c3Cl)c2n1 | – |
| 100 nM | – | Cc1ccc2cccc(OCc3c(Cl)ccc(S(=O)(=O)NC(C)(C)C(=O)NCCN)c3Cl)c2n1 | – |
| 200 nM | – | Cc1ccc2cccc(OCc3c(Cl)ccc(S(=O)(=O)NC(C)(C)C(=O)NCCCN(C)C)c3Cl)c2n1 | – |
| 631 nM | – | Cc1ccc2cccc(OCc3c(Cl)ccc(S(=O)(=O)NC(C)(C)C(=O)NCCCN4CCOCC4)c3Cl)c2n1 | – |
| 316 nM | – | Cc1ccc2cccc(OCc3c(Cl)ccc(S(=O)(=O)NC(C)(C)C(=O)NCCCNCc4ccoc4)c3Cl)c2n1 | – |
| 2.51 nM | 20 nM | Cc1ccc2cccc(OCc3c(Cl)ccc(S(=O)(=O)NC(C)(C)C(=O)N4CCN(CCCCCCN)CC4)c3Cl)c2n1 | – |
| 7940 nM | – | COCCNC(=O)C(C)(C)NS(=O)(=O)c1ccc(Cl)c(COc2cccc3ccc(C)nc23)c1Cl | – |
| 251 nM | – | Cc1ccc2cccc(OCc3c(Cl)ccc(S(=O)(=O)NC(C)(C)C(=O)NCCCN4CCN(C)CC4)c3Cl)c2n1 | – |
| 1.58 nM | 11 nM | Cc1ccc2cccc(OCc3c(Cl)ccc(S(=O)(=O)NC(C)(C)C(=O)N4CCN(C(=N)NCCCN)CC4)c3Cl)c2n1 | – |
| 1.58 nM | 7.94 nM | Cc1ccc2cccc(OCc3c(Cl)ccc(S(=O)(=O)NC(C)(C)C(=O)N4CCN(CCCCCCN=C(N)N)CC4)c3Cl)c2n1 | – |
| 398 nM | – | COCCCNC(=O)C(C)(C)NS(=O)(=O)c1ccc(Cl)c(COc2cccc3ccc(C)nc23)c1Cl | – |
| 39.8 nM | – | Cc1ccc2cccc(OCc3c(Cl)ccc(S(=O)(=O)NC(C)(C)C(=O)NCCCN=C(N)N)c3Cl)c2n1 | – |
| 79.4 nM | – | Cc1ccc2cccc(OCc3c(Cl)ccc(S(=O)(=O)NC(C)(C)C(=O)NC4CCNCC4)c3Cl)c2n1 | – |
| 20 nM | – | Cc1ccc2cccc(OCc3c(Cl)ccc(S(=O)(=O)NC(C)(C)C(=O)NCCN=C(N)N)c3Cl)c2n1 | – |
| > 10000 nM | – | Cc1ccc2cccc(OCc3c(Cl)ccc(S(=O)(=O)NC(C)(C)C(=O)NCCCc4ccccc4)c3Cl)c2n1 | – |
| > 10000 nM | – | Cc1ccc2cccc(OCc3c(Cl)ccc(S(=O)(=O)NC(C)(C)C(=O)NCCc4ccccc4)c3Cl)c2n1 | – |
| 10 nM | 39.8 nM | Cc1ccc2cccc(OCc3c(Cl)ccc(S(=O)(=O)NC(C)(C)C(=O)N4CCN(CCN=C(N)N)CC4)c3Cl)c2n1 | – |
| 200 nM | – | Cc1ccc(CNCCCNC(=O)C(C)(C)NS(=O)(=O)c2ccc(Cl)c(COc3cccc4ccc(C)nc34)c2Cl)cc1 | – |
| 3.98 nM | 39.8 nM | Cc1ccc2cccc(OCc3c(Cl)ccc(S(=O)(=O)NC(C)(C)C(=O)N4CCN(C(=N)N)CC4)c3Cl)c2n1 | – |
| 316 nM | – | Cc1ccc2cccc(OCc3c(Cl)ccc(S(=O)(=O)NC(C)(C)C(=O)NCCN4CCCCC4)c3Cl)c2n1 | – |
| 25.1 nM | – | Cc1ccc2cccc(OCc3c(Cl)ccc(S(=O)(=O)NC(C)(C)C(=O)N4CCCNCC4)c3Cl)c2n1 | – |
| 200 nM | – | Cc1ccc2cccc(OCc3c(Cl)ccc(S(=O)(=O)NC(C)(C)C(=O)NCCCCN)c3Cl)c2n1 | – |
| 200 nM | – | Cc1ccc2cccc(OCc3c(Cl)ccc(S(=O)(=O)NC(C)(C)C(=O)NCCCNCc4ccccc4)c3Cl)c2n1 | – |
| 2510 nM | – | Cc1ccc2cccc(OCc3c(Cl)ccc(S(=O)(=O)NC(C)(C)C(=O)NCCN4CCOCC4)c3Cl)c2n1 | – |
| 158 nM | – | Cc1ccc2cccc(OCc3c(Cl)ccc(S(=O)(=O)NC(C)(C)C(=O)NCC4CCNCC4)c3Cl)c2n1 | – |
| 158 nM | – | Cc1ccc2cccc(OCc3c(Cl)ccc(S(=O)(=O)NC(C)(C)C(=O)NCCCN)c3Cl)c2n1 | – |
| 158 nM | – | Cc1ccc2cccc(OCc3c(Cl)ccc(S(=O)(=O)NC(C)(C)C(=O)NCCCNCc4c[nH]cn4)c3Cl)c2n1 | – |
| 25.1 nM | – | Cc1ccc2cccc(OCc3c(Cl)ccc(S(=O)(=O)NC(C)(C)C(=O)N4CCNCC4)c3Cl)c2n1 | – |
